Assay results reported in PubChem BioAssay.
Activity calls are given as the source filed them.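 Rule for the calls, unless noted: active = viability loss from added drug above about 55%, and viability with drug at most 40%, in both replicates (limit read from the data, passing the limit was not always enough); inconclusive = both conditions met in only one replicate; inactive = neither replicate meets both conditions.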

Experiments:
[1] = Her2 expression decrease, cell viability multiplex – SKBR3 breast tumor cells, AlphaScreen, ATP viability, primary screen (AID 461;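 active = Her2 level under about 52% in both replicate screens, with viability over 70% of control, limit read from the data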;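 for Her2 level: lower value means less Her2 protein in the cells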;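 for viability: percent of carrier control wells set as 100% viability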); settings: SKBR3 Her2 protein level, 18-24 h, measured here: SKBR3 viability, ATP luminescence, at 10 µM
[2] = target: Receptor tyrosine-protein kinase erbB-2 (Homo sapiens) (UniProt P04626); experiment: as above; settings: 18-24 h, at 10 µM, stronger effect = lower value
[3] = reduced viability of SK-BR-3 breast cancer cells – cell-based, 24 h, human, pilot screen (AID 572;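 active = viability at or below 10% of carrier control in both of two separate runs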;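 note: compound exposure lasted between 18 and 24 h rather than exactly 24 h; 100% = carrier-treated control wells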); settings: SK-BR-3 viability, CellTiter-Glo luminescence, at 10 µM, stronger effect = lower value
[4] = HUVEC growth inhibition – cell-based, human, primary screen (AID 575;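 active = viability at or below 30% in both replicate assays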;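 note: 100% = median of untreated cell wells with 0.1% DMSO on each plate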); settings: HUVEC proliferation, CellTiter-Glo luminescence, 72 h; at 10 µM; stronger effect = lower value
How it was run: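 Test system – primary HUVEC, no more than 12 passages · Dosing – one dose, 10 µM final, 0.1% DMSO · Times – 72 h treatment at 37 °C · Measured by – ATP-based CellTiter-Glo luminescent read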

[5] = H69AR cell proliferation blockers – human, duplicate replicates, primary screen (AID 580;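 active = viability at or under a set limit in both replicates, limit being median viability minus 3 SD, cut at about 48% in these data, passing the limit was not always enough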;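 note: 100% = mean luminescence of untreated wells and 0% = no signal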); settings: H69AR lung tumor cells viability, ATP luminescence, 72 h; at 10 µM; stronger effect = lower value
[6] = MRP1 drug-resistance reversers in H69AR cells – cell-based, doxorubicin co-treatment, pilot screen (AID 601); settings: CellTiter-Glo, 72 h, at 10 µM; for differential viability (reversal): stronger effect = higher value
[7] = yeast transport mutant growth inhibition pilot in 384-well plates, post-Golgi transport modulator project (AID 636; in the data active = inhibition above about 31%); settings: absorbance 615 nm, about 18 h, stronger effect = higher value
[8] = growth suppression of yeast trafficking mutant, preliminary HTS, modulators of trafficking downstream of Golgi apparatus project, 1536-format plate, OD 615 nm (AID 637; in the data active = inhibition above about 30%); settings: yeast transport mutant growth, absorbance 615 nm, 18 h; stronger effect = higher value
[9] = H69AR cells + 2 uM doxorubicin, measured here: viability with 2 uM doxorubicin, stronger effect = lower value
[10] = H69AR cells, compound alone cytotoxicity

Sequence of Receptor tyrosine-protein kinase erbB-2 (Homo sapiens) (P04626 whole entry, looked up): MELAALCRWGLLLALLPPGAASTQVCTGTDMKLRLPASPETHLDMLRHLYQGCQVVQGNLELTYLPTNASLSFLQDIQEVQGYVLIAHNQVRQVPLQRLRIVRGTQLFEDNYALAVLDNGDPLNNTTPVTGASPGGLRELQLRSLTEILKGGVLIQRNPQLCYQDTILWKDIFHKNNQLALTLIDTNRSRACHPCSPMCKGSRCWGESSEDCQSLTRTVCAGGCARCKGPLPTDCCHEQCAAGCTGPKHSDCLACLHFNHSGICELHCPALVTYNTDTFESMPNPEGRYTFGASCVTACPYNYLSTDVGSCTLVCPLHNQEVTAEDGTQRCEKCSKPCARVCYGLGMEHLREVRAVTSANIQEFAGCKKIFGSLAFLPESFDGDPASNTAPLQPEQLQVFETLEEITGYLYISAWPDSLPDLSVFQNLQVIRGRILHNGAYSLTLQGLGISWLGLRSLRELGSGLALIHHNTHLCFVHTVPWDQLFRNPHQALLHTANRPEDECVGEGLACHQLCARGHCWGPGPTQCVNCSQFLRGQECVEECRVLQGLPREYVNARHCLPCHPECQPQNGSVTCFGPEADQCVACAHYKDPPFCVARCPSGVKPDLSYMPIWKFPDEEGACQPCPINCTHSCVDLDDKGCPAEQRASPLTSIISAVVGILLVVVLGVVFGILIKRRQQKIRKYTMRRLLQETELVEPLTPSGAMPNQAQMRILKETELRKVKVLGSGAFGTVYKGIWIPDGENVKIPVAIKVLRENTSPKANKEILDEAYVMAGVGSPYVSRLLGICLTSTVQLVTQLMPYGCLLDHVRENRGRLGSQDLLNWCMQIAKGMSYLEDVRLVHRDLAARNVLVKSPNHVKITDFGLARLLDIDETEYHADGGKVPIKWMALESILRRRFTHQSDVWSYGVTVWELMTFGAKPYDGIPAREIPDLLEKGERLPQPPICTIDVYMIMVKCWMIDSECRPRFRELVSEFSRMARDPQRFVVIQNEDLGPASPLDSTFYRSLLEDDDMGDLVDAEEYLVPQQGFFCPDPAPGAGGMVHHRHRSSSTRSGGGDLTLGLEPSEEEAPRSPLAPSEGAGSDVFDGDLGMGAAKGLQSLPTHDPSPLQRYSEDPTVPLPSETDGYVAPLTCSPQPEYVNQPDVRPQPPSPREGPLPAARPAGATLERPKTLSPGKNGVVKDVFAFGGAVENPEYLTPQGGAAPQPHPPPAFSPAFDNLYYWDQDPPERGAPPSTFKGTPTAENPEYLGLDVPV

## Cn1c(COc2ccc(Cl)cc2)nnc1SCC(=O)NC1CCCCC1
[1]
  viability: 77%
[2]
  Her2 level: 108% (inactive)
[3]
  viability: 77% (inactive)
[4]
  viability: 89.5% (inactive)
[5]
  viability: 103% (inactive)
[6]; H69AR cells + 2 uM doxorubicin
  differential viability (reversal): 9.25% (inactive)
[6]; [9]
  viability: 94%
[6]; [10]
  viability: 103%
[7]
  inhibition: 2.13% (inactive)
[8]
  inhibition: 20.8% (inactive)

## CN(C)c1ccc(CNC2CC(C)(C)NC(C)(C)C2)cc1
[1]
  viability: 91%
[2]
  Her2 level: 112% (inactive)
[3]
  viability: 91% (inactive)
[4]
  viability: 94.2% (inactive)
[5]
  viability: 98.9% (inactive)
[6]; H69AR cells + 2 uM doxorubicin
  differential viability (reversal): 7.67% (inactive)
[6]; [9]
  viability: 91.3%
[6]; [10]
  viability: 98.9%
[7]
  inhibition: -7.5% (inactive)
[8]
  inhibition: -6.07% (inactive)

## CCc1ccccc1N=C1SCC(=O)N1C
[1]
  viability: 96.5%
[2]
  Her2 level: 102% (inactive)
[3]
  viability: 96.5% (inactive)
[4]
  viability: 87.9% (inactive)
[5]
  viability: 97% (inactive)
[6]; H69AR cells + 2 uM doxorubicin
  differential viability (reversal): 10.1% (inactive)
[6]; [9]
  viability: 86.8%
[6]; [10]
  viability: 97%
[7]
  inhibition: -6.67% (inactive)
[8]
  inhibition: -4.26% (inactive)

## CCN(C(=O)COC(=O)c1cc(C)n(-c2ccc(F)cc2)c1C)C1CCS(=O)(=O)C1 (stereo not given)
[1]
  viability: 85.5%
[2]
  Her2 level: 93.5% (inactive)
[3]
  viability: 85.5% (inactive)
[4]
  viability: 103% (inactive)
[5]
  viability: 103% (inactive)
[6]; H69AR cells + 2 uM doxorubicin
  differential viability (reversal): -0.795% (inactive)
[6]; [9]
  viability: 104%
[6]; [10]
  viability: 103%
[7]
  inhibition: -3.47% (inactive)
[8]
  inhibition: 1.61% (inactive)

## CCN1C(=O)NC(c2cc(Br)ccc2OC)C(C(=O)OC)=C1C (stereo not given)
[1]
  viability: 104%
[2]
  Her2 level: 114% (inactive)
[3]
  viability: 104% (inactive)
[4]
  viability: 104% (inactive)
[5]
  viability: 95.3% (inactive)
[6]; H69AR cells + 2 uM doxorubicin
  differential viability (reversal): -2.65% (inactive)
[6]; [9]
  viability: 98%
[6]; [10]
  viability: 95.3%
[7]
  inhibition: -2.63% (inactive)
[8]
  inhibition: -8.1% (inactive)

## Clc1cccc(Nc2c3c(nc4ncnn24)CCC3)c1
[1]
  viability: 94.5%
[2]
  Her2 level: 82.5% (inactive)
[3]
  viability: 94.5% (inactive)
[4]
  viability: 93% (inactive)
[5]
  viability: 83.8% (inactive)
[6]; H69AR cells + 2 uM doxorubicin
  differential viability (reversal): -5.48% (inactive)
[6]; [9]
  viability: 89.2%
[6]; [10]
  viability: 83.8%
[7]
  inhibition: 1.82% (inactive)
[8]
  inhibition: 9.84% (inactive)

## CC(=O)Nc1ccc(OCC(O)Cn2nc(C)nc2C)cc1 (stereo not given)
[1]
  viability: 93%
[2]
  Her2 level: 86.5% (inactive)
[3]
  viability: 93% (inactive)
[4]
  viability: 81.3% (inactive)
[5]
  viability: 91% (inactive)
[6]; H69AR cells + 2 uM doxorubicin
  differential viability (reversal): -5.46% (inactive)
[6]; [9]
  viability: 96.5%
[6]; [10]
  viability: 91%
[7]
  inhibition: -1.67% (inactive)
[8]
  inhibition: -4.83% (inactive)

## CC1=Nn2c(nnc2-c2ccccn2)SC1
[1]
  viability: 94%
[2]
  Her2 level: 104% (inactive)
[3]
  viability: 94% (inactive)
[4]
  viability: 88.7% (inactive)
[5]
  viability: 99.5% (inactive)
[6]; H69AR cells + 2 uM doxorubicin
  differential viability (reversal): 11.3% (inactive)
[6]; [9]
  viability: 88.2%
[6]; [10]
  viability: 99.5%
[7]
  inhibition: -4.4% (inactive)
[8]
  inhibition: -1.9% (inactive)

## COCCOC(=O)C1=C(N)OC2=C(C(=O)CC(C)(C)C2)C1c1cccnc1 (stereo not given)
[1]
  viability: 76%
[2]
  Her2 level: 101% (inactive)
[3]
  viability: 76% (inactive)
[4]
  viability: 101% (inactive)
[5]
  viability: 99% (inactive)
[6]; H69AR cells + 2 uM doxorubicin
  differential viability (reversal): 7.16% (inactive)
[6]; [9]
  viability: 91.9%
[6]; [10]
  viability: 99%
[7]
  inhibition: -5.95% (inactive)
[8]
  inhibition: -1.31% (inactive)

## COc1ccc(C(N)=O)cc1N
[1]
  viability: 77.5%
[2]
  Her2 level: 116% (inactive)
[3]
  viability: 77.5% (inactive)
[4]
  viability: 105% (inactive)
[5]
  viability: 94.6% (inactive)
[6]; H69AR cells + 2 uM doxorubicin
  differential viability (reversal): -1.72% (inactive)
[6]; [9]
  viability: 96.3%
[6]; [10]
  viability: 94.6%
[7]
  inhibition: 4.81% (inactive)
[8]
  inhibition: 18% (inactive)

## CS(=O)(=O)NCc1ccc(C(=O)NCc2ccccc2)cc1
[1]
  viability: 101%
[2]
  Her2 level: 97% (inactive)
[3]
  viability: 101% (inactive)
[4]
  viability: 83.5% (inactive)
[5]
  viability: 113% (inactive)
[6]; H69AR cells + 2 uM doxorubicin
  differential viability (reversal): 18.6% (inactive)
[6]; [9]
  viability: 94.4%
[6]; [10]
  viability: 113%
[7]
  inhibition: -4.47% (inactive)
[8]
  inhibition: 4% (inactive)

## CCC(=O)N1CCc2cc(S(=O)(=O)CCC(=O)Nc3ccc(F)c(F)c3)ccc21
[1]
  viability: 104%
[2]
  Her2 level: 160% (inactive)
[3]
  viability: 104% (inactive)
[4]
  viability: 97.3% (inactive)
[5]
  viability: 92.3% (inactive)
[6]; H69AR cells + 2 uM doxorubicin
  differential viability (reversal): 10.2% (inactive)
[6]; [9]
  viability: 82.1%
[6]; [10]
  viability: 92.3%
[7]
  inhibition: 0.13% (inactive)
[8]
  inhibition: -6% (inactive)

## Cc1cc2c(=O)n(Cc3ccco3)c(SCC(=O)NCc3ccco3)nc2s1
[1]
  viability: 100%
[2]
  Her2 level: 88% (inactive)
[3]
  viability: 100% (inactive)
[4]
  viability: 93.7% (inactive)
[5]
  viability: 81.2% (inactive)
[6]; H69AR cells + 2 uM doxorubicin
  differential viability (reversal): 4.87% (inactive)
[6]; [9]
  viability: 76.4%
[6]; [10]
  viability: 81.2%
[7]
  inhibition: -4% (inactive)
[8]
  inhibition: 1.9% (inactive)

## Cc1cc(C)n(CC(=O)n2c3c(c4ccccc42)CCCC3)n1
[1]
  viability: 116%
[2]
  Her2 level: 117% (inactive)
[3]
  viability: 116% (inactive)
[4]
  viability: 75.3% (inactive)
[5]
  viability: 74.4% (inactive)
[6]; H69AR cells + 2 uM doxorubicin
  differential viability (reversal): -6.97% (inactive)
[6]; [9]
  viability: 81.4%
[6]; [10]
  viability: 74.4%
[7]
  inhibition: -5.53% (inactive)
[8]
  inhibition: 3.77% (inactive)

## CCOc1ccc(C(C)=O)cc1COc1ccc(-n2cnnn2)cc1
[1]
  viability: 99%
[2]
  Her2 level: 108% (inactive)
[3]
  viability: 99% (inactive)
[4]
  viability: 111% (inactive)
[5]
  viability: 77.2% (inactive)
[6]; H69AR cells + 2 uM doxorubicin
  differential viability (reversal): -2.58% (inactive)
[6]; [9]
  viability: 79.8%
[6]; [10]
  viability: 77.2%
[7]
  inhibition: -4% (inactive)
[8]
  inhibition: -8.52% (inactive)

## CC(=O)Nc1ccc(S(=O)(=O)Nc2nc3n(n2)C(c2ccccc2)CC(=O)N3)cc1 (stereo not given)
[1]
  viability: 99.5%
[2]
  Her2 level: 83.5% (inactive)
[3]
  viability: 99.5% (inactive)
[4]
  viability: 102% (inactive)
[5]
  viability: 107% (inactive)
[6]; H69AR cells + 2 uM doxorubicin
  differential viability (reversal): 6.67% (inactive)
[6]; [9]
  viability: 99.9%
[6]; [10]
  viability: 107%
[7]
  inhibition: -7.7% (inactive)
[8]
  inhibition: -0.32% (inactive)
